Results of several laboratories.
Each line is one published result; the experiments were not run side by side. pEC50, pIC50: −log10 of the molar value.
Read-out: cell growth or viability

SMILES | cell line | assay | conditions | measurement | result
C=C(C)[C@@H]1CC[C@@H](C)C[C@H]1OCc1ccc(OC)cc1 | HeLa | MTT | 30 µM, 72 h | inhibition | 54%
O=C(C=Cc1cccc(F)c1)Nc1cc(-c2ccnc(N3CCC(O)CC3)c2)ccn1 | HeLa | MTT | 5 µM | inhibition | 82.7%
COc1cc2ncnc(Nc3ccc4c(c3)/C(=C/c3cccc(Cl)c3)C(=O)N4C)c2cc1OC | H22 | MTT | – | pIC50 | 5.42
C[C@@H]1CC[C@@H]([C@@](O)(CNCc2ccccc2)COCc2ccc(F)cc2)[C@H](OCc2ccc(F)cc2)C1 | HeLa | MTT | 10 µM, 72 h | inhibition | 96%
O=C(/C=C/c1ccc(F)cc1)Nc1cc(-c2ccnc(N3CCC(O)CC3)c2)ccn1 | HeLa | MTT | 5 µM | inhibition | 81.5%
Cc1c(C(=O)O)ccc2c3n(nc12)[C@@H]1[C@H](C3)N(CC2CC2)[C@@]2(C(=O)Nc3cc(Cl)ccc32)[C@H]1c1cccc(Cl)c1F | U2OS | resazurin | – | GI50 | > 2000 nM
C=C(COCc1ccccc1)[C@@H]1CC[C@@H](C)C[C@H]1OCc1ccccc1 | HeLa | MTT | 10 µM, 72 h | inhibition | 40.4%
Cc1nc(N(Cc2ccccc2)c2ccc3c(c2)/C(=C/c2ccccc2)C(=O)N3Cc2ccccc2)c2ccccc2n1 (mixture of isomers) | H22 | MTT | – | pIC50 | 6.06
C#Cc1nc(C2=C(C)C(OC(=O)CCC)/C(=N/OC(=O)CCC)C2)cs1 (stereo not shown) | U2OS | – | – | CC50 | 5950 nM
C=CC(=O)NC1CCN(c2ncc3ncnc(Nc4ccc(Oc5ccc6c(c5)ncn6C)c(C)c4)c3n2)CC1 | LS-411N | – | – | pEC50 | 7.93
O=C(C=Cc1ccccc1)Nc1cc(-c2ccnc(N3CCOCC3)c2)ccn1 | HeLa | MTT | 5 µM | inhibition | 74%
CCN1[C@@H](C(=O)NC23CCC(C(=O)O)(CC2)CC3)[C@H](c2cccc(Cl)c2F)[C@]2(C(=O)Nc3cc(Cl)ccc32)C12CCCCC2 | U2OS | resazurin | 72 h | GI50 | 703 nM
Cc1cccc(/C=C/C(=O)Nc2cccc(-c3ccnc(N4CCC(CO)CC4)c3)c2)c1 | HeLa | MTT | 5 µM | inhibition | 56.2%
C[C@@H]1CC[C@@H]([C@](C)(O)Cn2cnc3ccccc32)[C@H](OCc2ccccc2)C1 | HeLa | MTT | 30 µM, 72 h | inhibition | 89%
O=C(C=Cc1ccccc1)Nc1cc(-c2ccnc(N3CCC(O)CC3)c2)ccn1 | HeLa | MTT | 5 µM | inhibition | 75.2%
C=C(COCc1ccc(OC)cc1)[C@@H]1CC[C@@H](C)C[C@H]1OCc1ccc(OC)cc1 | HeLa | MTT | 10 µM, 72 h | inhibition | 39.2%
O=C(C=Cc1ccccc1)Nc1cccc(-c2ccnc(N3CCC(O)CC3)c2)c1 | HeLa | MTT | 5 µM | inhibition | 55.7%
COc1cc2ncnc(N(C)c3ccc4c(c3)/C(=C/c3cccc(Cl)c3)C(=O)N4C)c2cc1OC | H22 | MTT | – | pIC50 | 5.35
C[C@@H]1CC[C@@H]([C@](C)(O)CNCc2cccc3ccccc23)[C@H](OCc2ccccc2)C1 | HeLa | MTT | 30 µM, 72 h | inhibition | 86.8%
